Data published in ChEMBL document CHEMBL4842326, “Design, synthesis and biological evaluation of 3, 4-disubstituted-imidazolidine-2, 5-dione derivatives as HDAC6 selective inhibitors” (Eur J Med Chem, 2021).
pIC50: −log10 of the molar value. Calls of active or inactive are those of the source. No cut-off for these calls is given here.

Columns and labels:
[1] = target: T1, Histone deacetylase 8 (Homo sapiens, UniProt Q9BY41); test: Inhibition of HDAC8 (unknown origin) using Ac-LeuGlyLys(tfa)-AMC as substrate preincubated for 10 mins followed by substrate addition and further incubated for incubated for 1 hrs by fluorescence microtiter plate reader assay
T1 sequence (Q9BY41 whole entry): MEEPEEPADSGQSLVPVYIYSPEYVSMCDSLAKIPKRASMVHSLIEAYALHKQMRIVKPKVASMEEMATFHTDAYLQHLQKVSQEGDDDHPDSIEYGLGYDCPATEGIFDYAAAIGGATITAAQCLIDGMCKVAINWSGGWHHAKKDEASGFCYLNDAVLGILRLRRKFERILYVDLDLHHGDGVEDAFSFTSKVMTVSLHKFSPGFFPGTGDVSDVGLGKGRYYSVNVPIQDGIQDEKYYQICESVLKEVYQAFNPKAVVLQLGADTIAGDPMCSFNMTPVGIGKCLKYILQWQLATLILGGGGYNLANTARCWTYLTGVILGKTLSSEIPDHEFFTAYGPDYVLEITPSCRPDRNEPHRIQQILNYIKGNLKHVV

[2] = system: HL-60; test: Induction of apoptosis in human HL-60 cells assessed as late apoptotic cells at 3 uM after 48 hrs by Annexin V-FITC/propidium iodide staining based flow cytometric analysis (reference value: 1.45%); format: functional
Outline: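 HL-60 cells (1 × 10^6/well) exposed 48 h to compound dilutions, collected, PBS-washed, resuspended in Annexin V-FITC binding buffer, stained with propidium iodide and Annexin V-FITC for 15 min, then analysed by flow cytometry.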

[3] = Cytotoxicity against human GEC1 cells assessed as decrease in cell viability after 48 hrs by MTT assay; format: cell-based; conditions: GEC1, 48 h
Outline: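 Normal cells: HUVECs in RPMI1640 with 10% FBS plus 0.1% heparin, GEC-1 in RPMI1640 with 10% FBS. Seeded 8 h, then treated with serial dilutions for 48 h; 0.5% MTT for 4 h, supernatant removed, DMSO added, absorbance read at 570 nm.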

[4] = target: T2, Protein deacetylase HDAC6 (Homo sapiens) (UniProt Q9UBN7); test: Inhibition of HDAC6 in human HL-60 cells assessed as increase in acetylation of alpha tubulin by Western blot analysis; format: cell-based; conditions: TDE = time-dependent effect
T2 sequence (whole entry): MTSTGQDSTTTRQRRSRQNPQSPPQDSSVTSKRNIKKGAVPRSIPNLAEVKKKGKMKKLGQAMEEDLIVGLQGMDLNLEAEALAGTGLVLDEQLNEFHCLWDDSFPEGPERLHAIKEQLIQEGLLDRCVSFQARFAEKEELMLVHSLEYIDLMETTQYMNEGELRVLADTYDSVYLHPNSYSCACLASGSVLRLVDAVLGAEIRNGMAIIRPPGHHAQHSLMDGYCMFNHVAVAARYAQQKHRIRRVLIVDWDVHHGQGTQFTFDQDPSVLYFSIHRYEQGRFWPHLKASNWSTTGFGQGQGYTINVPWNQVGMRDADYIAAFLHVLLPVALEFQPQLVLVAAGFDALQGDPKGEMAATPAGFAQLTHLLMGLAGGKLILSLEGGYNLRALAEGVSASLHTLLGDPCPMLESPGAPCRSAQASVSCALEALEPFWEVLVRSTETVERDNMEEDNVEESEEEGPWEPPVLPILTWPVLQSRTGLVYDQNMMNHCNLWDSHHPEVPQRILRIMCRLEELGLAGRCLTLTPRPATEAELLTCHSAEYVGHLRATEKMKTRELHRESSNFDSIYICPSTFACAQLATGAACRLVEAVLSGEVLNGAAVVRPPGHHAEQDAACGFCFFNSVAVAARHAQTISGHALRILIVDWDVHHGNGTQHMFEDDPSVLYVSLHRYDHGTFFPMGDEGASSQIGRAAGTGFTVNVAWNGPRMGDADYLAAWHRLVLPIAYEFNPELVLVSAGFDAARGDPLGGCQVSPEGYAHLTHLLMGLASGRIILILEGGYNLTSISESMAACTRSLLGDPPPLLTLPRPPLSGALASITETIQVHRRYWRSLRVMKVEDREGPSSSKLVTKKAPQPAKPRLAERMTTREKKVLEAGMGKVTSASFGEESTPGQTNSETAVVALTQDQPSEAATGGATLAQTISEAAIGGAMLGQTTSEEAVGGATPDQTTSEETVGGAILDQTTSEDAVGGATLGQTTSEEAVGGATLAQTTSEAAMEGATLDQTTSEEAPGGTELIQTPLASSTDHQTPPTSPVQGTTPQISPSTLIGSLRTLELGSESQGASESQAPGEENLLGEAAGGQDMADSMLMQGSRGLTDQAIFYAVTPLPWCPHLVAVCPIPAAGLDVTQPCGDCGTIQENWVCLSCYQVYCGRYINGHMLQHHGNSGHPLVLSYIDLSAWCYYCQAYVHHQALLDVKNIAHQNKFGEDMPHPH
Outline: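 HL-60 cells treated 12 h or 24 h, pelleted, lysed in RIPA with 1 mM PMSF on ice 30 min, cleared at 4 °C; lysates run on 12.5% SDS-PAGE, blotted to PVDF, blocked in 5% milk 1 h, probed overnight at 4 °C for acetyl-α-tubulin, acetyl-H3 and GAPDH, secondary 1 h, ECL detection.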

[5] = target: T3, Protein deacetylase HDAC6 (Homo sapiens, UniProt Q9UBN7); test: Inhibition of HDAC6 (unknown origin) using Ac-LeuGlyLy-s(Ac)-AMC as substrate preincubated for 10 mins followed by substrate addition and further incubated for 2 hrs by fluorescence microtiter plate reader assay
T3 sequence (Q9UBN7 whole entry): T2 sequence (whole entry)

[6] = system: HL-60; test: Induction of apoptosis in human HL-60 cells at 3 uM measured after 48 hrs by TUNEL staining based fluorescence microscopy; format: functional, cell-based
Outline: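 HL-60 cells (1 × 10^6/well) given 3 µM compound or vehicle (0.2% DMSO) for 48 h; washed in cold PBS, fixed in paraformaldehyde 30 min, permeabilised with 0.5% Triton X-100 for 5 min, labelled 60 min with FITC-12-dUTP plus terminal deoxynucleotidyl transferase, washed twice, green fluorescence imaged by microscopy.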

[7] = system: HL-60; test: Induction of apoptosis in human HL-60 cells assessed as activation of caspase-3 at 3 uM measured by fluorescence assay; format: functional, cell-based

SMILES: O=C(NO)c1ccc(CN2C(=O)C(Cc3ccccc3)N(Cc3cccnc3)C2=O)cc1 (racemic)
- pIC50 [1]: 5.46
- Activity [2]: 10%
- pIC50 [3]: 4.17
- inhibition [4]: Tde
- pIC50 [5]: 8.68
- Activity [6]: Active
- Activity [7]: Active
